# Calls of active or inactive are those of the source. The calls are words filed in the database; no cut-off is given here.
# Columns and labels:
# [1] = target: Cyclin-dependent kinase 1/cyclin B1 (Homo sapiens) (UniProt P06493+P14635); experiment: Inhibition of recombinant human N-terminal GST/His6-tagged CDK1 (M1 to M297 residues)/Cyclin B1 (M1 to V433 residues) expressed in sf9 cells at 1 uM using RB-CTF as substrate by filter binding assay
# Summary of the method: (§1)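 Single-point profiling at 1 μM in a 22-kinase panel, performed externally by ProQinase; activity read as residual percent of control.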
# [2] = target: CDK2/Cyclin A2 (Homo sapiens) (UniProt P24941+P20248); experiment: Inhibition of recombinant human N-terminal GST-tagged CDK2 (M1 to L298 residues)/Cyclin A2 (M1 to L432 residues) expressed in baculovirus infected sf9 cells at 1 uM using Histone H1 as substrate by filter binding assay; summary of the method: as §1
# [3] = target: Cyclin-dependent kinase 4/cyclin D1 (Homo sapiens) (UniProt P11802+P24385); experiment: Inhibition of recombinant human N-terminal GST-tagged CDK4 (S4 to E303 residues)/Cyclin D1 (Q4 to I295 residues) expressed in sf9 cells at 1 uM using RB-CTF as substrate by filter binding assay; summary of the method: as §1
# [4] = target: Cyclin-dependent kinase 5/CDK5 activator 1 (Homo sapiens) (UniProt Q00535+Q15078); experiment: Inhibition of recombinant human N-terminal GST-tagged CDK5 (M1 to P292 residues)/p35NCK (M1 to R307 residues) expressed in baculovirus infected sf9 cells at 1 uM using RB-CTF as substrate by filter binding assay; summary of the method: as §1
# [5] = target: T1, Aurora kinase C (Homo sapiens) (UniProt Q9UQB9); experiment: Inhibition of human N-terminal GST-tagged Aurora B (M1 to S27 residues) expressed in sf9 cells at 1 uM using CDC25C-derived peptide as substrate by filter binding assay; summary of the method: as §1
# T1 sequence (whole entry): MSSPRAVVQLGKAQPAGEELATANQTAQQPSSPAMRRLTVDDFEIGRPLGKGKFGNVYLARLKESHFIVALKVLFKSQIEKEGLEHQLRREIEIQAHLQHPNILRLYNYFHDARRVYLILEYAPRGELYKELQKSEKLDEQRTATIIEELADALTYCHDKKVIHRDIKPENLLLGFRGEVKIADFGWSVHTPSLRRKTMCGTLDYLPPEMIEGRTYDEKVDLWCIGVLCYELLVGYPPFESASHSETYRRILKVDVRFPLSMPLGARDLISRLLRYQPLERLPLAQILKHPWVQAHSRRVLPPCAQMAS
# [6] = target: T2, Insulin-like growth factor 1 receptor (Homo sapiens, UniProt P08069); experiment: Inhibition of IGF1R phosphorylation at Tyr1161 residue in human MCF7 cells at 1 uM after 1 hr by Hoechst 33258 staining based immunohistochemical analysis; format: cell-based
# Summary of the method: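 MCF7 treated 1 h (test agent 1 μM; PI3K inhibitor 10 μM; 0.1% DMSO mock), fixed in 4% PFA 15 min, permeabilised/blocked, anti-p-IGF-1R Y1161 (1:200) overnight at 4 °C, Alexa 594 secondary 1 h, nuclei with Hoechst 33258 (1 μg/mL).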
# [7] = target: T2, Insulin-like growth factor 1 receptor; experiment: Inhibition of IGF1R phosphorylation at Tyr1161 residue in human MCF7 cells at 0.5 uM after 1 hr by immunoblot analysis; format: cell-based
# Summary of the method: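 MCF7 (DMEM/10% FBS, 24 h) treated with increasing concentrations for 1 h; 40 μg lysate on 10% SDS-PAGE, probed with p-IGF-1R (Y1161) antibody 1:1000 overnight at 4 °C; β-actin loading control, PI3K inhibitor positive control.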
# [8] = target: T2, Insulin-like growth factor 1 receptor; experiment: Inhibition of IGF1R in human MDA-MB-231 cells assessed as reduction in Akt phosphorylation at Ser473 residue after 24 hrs by immunoblot analysis; format: cell-based
# Summary of the method: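 Cells in their medium with 10% FBS exposed to rising concentrations for 24 h; whole-cell lysates immunoblotted for p-Akt (S473) and total Akt; PI3K inhibitor at 10 μM as positive control.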
# MCF7 = experiment: Induction of apoptosis in human MCF7 cells assessed as PARP cleavage after 6 hrs by immunoblot analysis; format: functional, cell-based
# Summary of the method: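 MCF7 in DMEM/10% FBS for 24 h, then treated 6 h; 0.1% DMSO as non-treated, Src inhibitor (10 μM) as positive control. Lysates (40 μg protein) on 10% SDS-PAGE, immunoblotted for PARP cleavage with ECL detection; β-actin loading control.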
# CCRF-CEM = experiment: Growth inhibition of human CCRF-CEM cells incubated for 48 hrs by sulforhodamine B assay; format: functional, cell-based
# K562 = experiment: Growth inhibition of human K562 cells incubated for 48 hrs by sulforhodamine B assay; format: functional, cell-based
# RPMI-8226 = experiment: Growth inhibition of human RPMI8226 cells incubated for 48 hrs by sulforhodamine B assay; format: functional, cell-based
# HOP-92 = experiment: Growth inhibition of human HOP92 cells incubated for 48 hrs by sulforhodamine B assay; format: functional, cell-based
# NCI-H322M = experiment: Growth inhibition of human NCI-H322M cells incubated for 48 hrs by sulforhodamine B assay; format: functional, cell-based
# HCT-116 = experiment: Growth inhibition of human HCT116 cells incubated for 48 hrs by sulforhodamine B assay; format: functional, cell-based
# HCT-15 = experiment: Growth inhibition of human HCT15 cells incubated for 48 hrs by sulforhodamine B assay; format: functional, cell-based
# SW-620 = experiment: Growth inhibition of human SW620 cells incubated for 48 hrs by sulforhodamine B assay; format: functional, cell-based
# Summary of the method: (§2)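 NCI-60 panel growth inhibition, run by the U.S. National Cancer Institute; GI50 values are means of two test series.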
# SF-268 = experiment: Growth inhibition of human SF268 cells incubated for 48 hrs by sulforhodamine B assay; format: functional, cell-based
# SNB-19 = experiment: Growth inhibition of human SNB19 cells incubated for 48 hrs by sulforhodamine B assay; format: functional, cell-based
# SNB-75 = experiment: Growth inhibition of human SNB75 cells incubated for 48 hrs by sulforhodamine B assay; format: functional, cell-based
# U-251 = experiment: Growth inhibition of human U251 cells incubated for 48 hrs by sulforhodamine B assay; format: functional, cell-based; summary of the method: as §2
# MDA-MB-435 = experiment: Growth inhibition of human MDA-MB-435 cells incubated for 48 hrs by sulforhodamine B assay; format: functional, cell-based
# UACC-257 = experiment: Growth inhibition of human UACC257 cells incubated for 48 hrs by sulforhodamine B assay; format: functional, cell-based; summary of the method: as §2
# OVCAR-3 = experiment: Growth inhibition of human OVCAR3 cells incubated for 48 hrs by sulforhodamine B assay; format: functional, cell-based
# OVCAR-4 = experiment: Growth inhibition of human OVCAR4 cells incubated for 48 hrs by sulforhodamine B assay; format: functional, cell-based
# A498 = experiment: Growth inhibition of human A498 cells incubated for 48 hrs by sulforhodamine B assay; format: functional, cell-based
# ACHN = experiment: Growth inhibition of human ACHN cells incubated for 48 hrs by sulforhodamine B assay; format: functional, cell-based
# RXF 393 = experiment: Growth inhibition of human RXF393 cells incubated for 48 hrs by sulforhodamine B assay; format: functional, cell-based
# SN12C = experiment: Growth inhibition of human SN12C cells incubated for 48 hrs by sulforhodamine B assay; format: functional, cell-based
# TK-10 = experiment: Growth inhibition of human TK10 cells incubated for 48 hrs by sulforhodamine B assay; format: functional, cell-based; summary of the method: as §2
# Hs-578T = experiment: Growth inhibition of human Hs 578T cells incubated for 48 hrs by sulforhodamine B assay; format: functional, cell-based
structure (smiles),measurement,setting,value
CN1CCN(CCO/N=C2/C(=C3/C(=O)Nc4ccccc43)Nc3ccccc32)CC1,inhibition,[1],inactive
same,inhibition,[2],inactive
same,inhibition,[3],inactive
same,inhibition,[4],inactive
same,inhibition,[5],inactive
same,inhibition,[6],Active
same,inhibition,[7],Active
same,inhibition,[8],Dose-dependent effect
same,Activity,MCF7,Active
same,growth inhibition (GI),CCRF-CEM,Active
same,growth inhibition (GI),K562,Active
same,growth inhibition (GI),RPMI-8226,Active
same,growth inhibition (GI),HOP-92,Active
same,growth inhibition (GI),NCI-H322M,Active
same,growth inhibition (GI),HCT-116,Active
same,growth inhibition (GI),HCT-15,Active
same,growth inhibition (GI),SW-620,Active
same,growth inhibition (GI),SF-268,Active
same,growth inhibition (GI),SNB-19,Active
same,growth inhibition (GI),SNB-75,Active
same,growth inhibition (GI),U-251,Active
same,growth inhibition (GI),MDA-MB-435,Active
same,growth inhibition (GI),UACC-257,Active
same,growth inhibition (GI),OVCAR-3,Active
same,growth inhibition (GI),OVCAR-4,Active
same,growth inhibition (GI),A498,Active
same,growth inhibition (GI),ACHN,Active
same,growth inhibition (GI),RXF 393,Active
same,growth inhibition (GI),SN12C,Active
same,growth inhibition (GI),TK-10,Active
same,growth inhibition (GI),Hs-578T,Active

# From ChEMBL document CHEMBL4014343 (J Med Chem, 2017)
